The target in one series is T1, Glyoxalase I (Saccharomyces cerevisiae S288c, UniProt P50107).
T1 sequence (P50107 whole entry): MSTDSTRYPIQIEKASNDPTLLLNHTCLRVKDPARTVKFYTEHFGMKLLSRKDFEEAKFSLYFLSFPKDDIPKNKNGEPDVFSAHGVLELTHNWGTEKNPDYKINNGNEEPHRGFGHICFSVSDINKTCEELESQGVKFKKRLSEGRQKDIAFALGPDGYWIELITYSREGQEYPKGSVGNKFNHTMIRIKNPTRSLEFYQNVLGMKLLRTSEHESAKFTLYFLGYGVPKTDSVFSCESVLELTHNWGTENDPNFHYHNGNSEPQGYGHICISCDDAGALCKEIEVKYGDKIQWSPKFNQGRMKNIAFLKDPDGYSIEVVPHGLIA
Put plainly: Inhibition of yeast glyoxalase 1. An outline of the steps: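 Yeast glyoxalase I run at 30 °C in 0.05 M phosphate buffer pH 6.6 with 0.1% BSA. Methylglyoxal (distilled, resin-treated, standardized) was present at up to 6.0 mM and fresh GSH at up to 1.3 mM. Inhibitor solutions were aqueous, adjusted to pH 6.6. Mixtures equilibrated for 6 min, then the initial rate was read as the A240 rise.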

The nature of series [1]: Stability in presence of equine kidney gamma-glutamyltranspeptidase at pH 8.4 by TLC. The series is classed as ADME. An outline of the steps:
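Inhibitor at 10 mM stock in 200 mM 2-amino-2-methyl-1,3-propanediol buffer, incubated at 37 °C with equine kidney γ-GT (0.54 mg/100 μL stock) plus Gly-Gly acceptor (40 mM stock). Breakdown was followed by TLC with UV, iodine and fluorescamine detection.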

On to `N[C@@H](CNC(=O)N[C@@H](CCC(=O)N(O)c1ccc(Br)cc1)C(=O)NCC(=O)O)C(=O)O`, for which the Ki on Glyoxalase I stood at 32.6 nM. The Stability result in series [1] was “Stable”. As for `N[C@@H](CCC(=O)N[C@@H](CSCc1ccc(Br)cc1)C(=O)NCC(=O)O)C(=O)O`, the affinity on Glyoxalase I corresponds to a Ki of 6280 nM. Regarding `N[C@@H](CCC(=O)N[C@@H](CCC(=O)N(O)c1ccc(Br)cc1)C(=O)NCC(=O)O)C(=O)O.O=C(O)C(F)(F)F`, at Glyoxalase I, the inhibition constant Ki is 6.17 nM. In series [1], the Stability result is reported as “Unstable”. Molecule `N[C@@H](CNC(=O)N[C@@H](CSCc1ccc(Br)cc1)C(=O)NCC(=O)O)C(=O)O` gave a Ki on Glyoxalase I of 12800 nM.

Consider `N[C@@H](CCC(=O)N[C@@H](CCN(O)C(=O)c1ccc(Br)cc1)C(=O)NCC(=O)O)C(=O)O.O=C(O)C(F)(F)F`, for which, at Glyoxalase I, the affinity, expressed as Ki, was 123 nM. For the same molecule, the Stability entry in series [1] was “Stable”. In turn, `N[C@@H](CCC(=O)N[C@H](CCC(=O)N(O)c1ccc(Br)cc1)C(=O)NCC(=O)O)C(=O)O.O=C(O)C(F)(F)F` returned a Ki on Glyoxalase I of 1660 nM. The Stability result in series [1] is “Stable”.
